Measurements from ChEMBL document CHEMBL3120160, “Nucleotide prodrugs of 2'-deoxy-2'-spirooxetane ribonucleosides as novel inhibitors of the HCV NS5B polymerase” (J Med Chem, 2014).
pEC50, pKi: −log10 of the molar value.

Assays:
Hepatitis C virus [1] = assay: Antiviral activity against Hepatitis C virus genotype 1b in human Huh7-luc clone ET replicon cells assessed as inhibition of replicon replication after 3 days by luciferase assay; format: functional, organism-based, Hepacivirus hominis; details: Huh-7, 72 h
Method in brief: (§1)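 Huh7 HCV replicon cells treated with compound for 3 days in 384-well format; antiviral EC50 and cytotoxic CC50 are each the mean of at least three repeats.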

[2] = Cytotoxicity against human HuH7 cells assessed as inhibition of cell proliferation after 3 days by BrdU incorporation assay; format: cell-based, Huh-7; method in brief: as §1
Hepatocyte [3] = assay: Prodrug activation in human hepatocytes assessed as triphosphate metabolite formation at 10 uM after 2 hrs by LC-MS analysis; format: ADME, cell-based
Method in brief: (§2)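 Prodrugs incubated at 10 μM with rat or human hepatocyte cultures; triphosphate metabolite quantified by LC–MS of cell lysates at 2 and 8 h.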

Hepatocyte [4] = assay: Prodrug activation in rat hepatocytes assessed as triphosphate metabolite formation at 10 uM after 2 hrs by LC-MS analysis; format: ADME, cell-based; method in brief: as §2
Hepatocyte [5] = assay: Prodrug activation in human hepatocytes assessed as triphosphate metabolite formation at 10 uM after 8 hrs by LC-MS analysis; format: ADME, cell-based; method in brief: as §2
Liver [6] = assay: Tmax in Sprague-Dawley rat liver assessed as triphosphate metabolite level at 50 mg/kg, po administered as single dose; format: ADME, organism-based; set-up: dose 50 mg/kg, route oral; details: in vivo
Liver [7] = assay: Cmax in Sprague-Dawley rat liver assessed as triphosphate metabolite level at 50 mg/kg, po administered as single dose measured per gm of tissue; format: ADME, organism-based; set-up: dose 50 mg/kg, route oral; details: in vivo
Liver [8] = assay: AUC (0 to last) in Sprague-Dawley rat liver assessed as triphosphate metabolite level at 50 mg/kg, po administered as single dose; format: ADME, organism-based; set-up: time 0 - last, dose 50 mg/kg, route oral; details: in vivo
Hepatocyte [9] = assay: Prodrug activation in rat hepatocytes assessed as triphosphate metabolite formation at 10 uM after 8 hrs by LC-MS analysis; format: ADME, cell-based; method in brief: as §2
Liver [10] = assay: AUC (0 to infinity) in Sprague-Dawley rat liver assessed as triphosphate metabolite level at 50 mg/kg, po administered as single dose; format: ADME, organism-based; set-up: time infinity, dose 50 mg/kg, route oral; details: in vivo
[11] = Inhibition of wild type Hepatitis C virus truncated NS5B RNA dependent RNA polymerase lacking C-terminal 21 aminoacids using cIRES as template after 2 hrs by filter plate assay; set-up: species or system Hepacivirus hominis
Method in brief: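 Wild-type HCV RdRp biochemical assay, tested with the nucleoside 5′-triphosphate (NTP) form; value reported as Ki, the average of two independent experiments.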

Hepatitis C virus [12] = assay: Antiviral activity against Hepatitis C virus genotype 1b harboring NS5B polymerase S282T mutant gene in human Huh7-luc clone ET replicon cells assessed as inhibition of replicon replication after 3 days by luciferase assay; format: functional, organism-based, Hepacivirus hominis; details: Huh-7, 72 h
Method in brief: (§3)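 Activity measured in a transient HCV replicon assay in which the NS5B polymerase carries the S282T substitution.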

Hepatitis C virus [13] = assay: Ratio of EC50 for Hepatitis C virus genotype 1b harboring NS5B polymerase S282T mutant gene to EC50 for Hepatitis C virus genotype 1b harboring wild type NS5B polymerase in human Huh7-luc clone ET replicon cells by luciferase assay; format: functional, Hepacivirus hominis, Huh-7
Hepatitis C virus [14] = assay: Antiviral activity against Hepatitis C virus harboring NS5B polymerase S282T mutant gene; format: functional, Hepacivirus hominis; method in brief: as §3
Hepatitis C virus [15] = assay: Ratio of EC90 for Hepatitis C virus harboring NS5B polymerase S282T mutant gene to EC90 for Hepatitis C virus harboring wild type NS5B polymerase; format: functional, Hepacivirus hominis

| Structure (SMILES) | pEC50 (Hepatitis C virus [1]) | CC50 at 72 h [2] | other results |
| --- | --- | --- | --- |
| C[C@H](N[P@](=O)(OC[C@H]1O[C@@H](n2ccc(N)nc2=O)[C@@]2(CCO2)[C@@H]1O)Oc1ccccc1)C(=O)OCc1ccccc1 | 4.45 | > 98 µM | – |
| C[C@H](N[P@@](=O)(OC[C@H]1O[C@@H](n2ccc(N)nc2=O)[C@@]2(CCO2)[C@@H]1O)Oc1ccccc1)C(=O)OCc1ccccc1 | 4.38 | > 98 µM | – |
| C[C@H](NP(=O)(OC[C@H]1O[C@@H](n2ccc(=O)[nH]c2=O)[C@@]2(CCO2)[C@@H]1O)Oc1ccccc1)C(=O)OCc1ccccc1 (mixture of isomers) | 5.24 | > 98 µM | Drug metabolism (Hepatocyte [3]): 304 ng/mL; Drug metabolism (Hepatocyte [4]): 112 ng/mL; Drug metabolism (Hepatocyte [5]): 2457 ng/mL; Tmax (Liver [6]): 2 h; Cmax (Liver [7]): 775 ng/g; AUClast (Liver [8]): 3263 ng·h/mL; Drug metabolism (Hepatocyte [9]): 81 ng/mL |
| C[C@H](NP(=O)(OC[C@H]1O[C@@H](n2ccc(N)nc2=O)[C@@]2(CCO2)[C@@H]1O)Oc1ccc(Cl)cc1)C(=O)OCc1ccccc1 (mixture of isomers) | 5.59 | > 98 µM | – |
| Nc1ccn([C@@H]2O[C@H](CO)[C@@H](O)[C@]23CCO3)c(=O)n1 | 4.77 | > 98 µM | – |
| CC(C)COC(=O)[C@H](C)NP(=O)(OC[C@H]1O[C@@H](n2ccc(=O)[nH]c2=O)[C@@]2(CCO2)[C@@H]1O)Oc1ccccc1 (mixture of isomers) | 6.64 | > 98 µM | – |
| CC(C)OC(=O)[C@H](C)NP(=O)(OC[C@H]1O[C@@H](n2ccc(=O)[nH]c2=O)[C@@]2(CCO2)[C@@H]1O)Oc1ccccc1 (mixture of isomers) | 4.68 | > 98 µM | – |
| C[C@H](N[P@@](=O)(OC[C@H]1O[C@@H](n2ccc(=O)[nH]c2=O)[C@@]2(CCO2)[C@@H]1O)Oc1cccc2ccccc12)C(=O)OCc1ccccc1 | 5.64 | > 98 µM | – |
| C[C@H](N[P@@](=O)(OC[C@H]1O[C@@H](n2ccc(=O)[nH]c2=O)[C@@]2(CCO2)[C@@H]1O)Oc1ccccc1)C(=O)OCc1ccccc1 | 5.30 | > 98 µM | – |
| CC[C@H](NP(=O)(OC[C@H]1O[C@@H](n2ccc(=O)[nH]c2=O)[C@@]2(CCO2)[C@@H]1O)Oc1ccccc1)C(=O)OCc1ccccc1 (mixture of isomers) | 5.24 | > 98 µM | Drug metabolism (Hepatocyte [3]): 202 ng/mL; Drug metabolism (Hepatocyte [4]): 215 ng/mL; Drug metabolism (Hepatocyte [5]): 1480 ng/mL; Tmax (Liver [6]): 6 h; Cmax (Liver [7]): 419 ng/g; AUClast (Liver [8]): 1108 ng·h/mL; Drug metabolism (Hepatocyte [9]): 87 ng/mL |
| C[C@@]1(O)[C@H](O)[C@@H](CO)O[C@H]1n1ccc(N)nc1=O | 5.34 | > 98 µM | – |
| CCCCOC(=O)[C@H](C)N[P@@](=O)(OC[C@H]1O[C@@H](n2ccc(=O)[nH]c2=O)[C@@]2(CCO2)[C@@H]1O)Oc1ccccc1 | 5.28 | > 98 µM | – |
| C[C@H](NP(=O)(OC[C@H]1O[C@@H](n2ccc(=O)[nH]c2=O)[C@@]2(CCO2)[C@@H]1O)Oc1cccc2ccccc12)C(=O)OCc1ccccc1 (mixture of isomers) | 5.70 | > 98 µM | Drug metabolism (Hepatocyte [3]): 1713 ng/mL; Drug metabolism (Hepatocyte [4]): 293 ng/mL; Drug metabolism (Hepatocyte [5]): 3373 ng/mL; Tmax (Liver [6]): 6 h; Cmax (Liver [7]): 754 ng/g; AUClast (Liver [8]): 8427 ng·h/mL; Drug metabolism (Hepatocyte [9]): 107 ng/mL; AUC (Liver [10]): 9142 ng·h/mL |
| CCCCOC(=O)[C@H](C)N[P@](=O)(OC[C@H]1O[C@@H](n2ccc(=O)[nH]c2=O)[C@@]2(CCO2)[C@@H]1O)Oc1ccccc1 | 5.66 | > 98 µM | – |
| C[C@@]1(F)[C@H](O)[C@@H](CO)O[C@H]1n1ccc(N)nc1=O | 5.72 | > 98 µM | – |
| C[C@H](NP(=O)(OC[C@H]1O[C@@H](n2ccc(=O)[nH]c2=O)[C@@]2(CCO2)[C@@H]1O)Oc1ccc(Cl)cc1)C(=O)OCc1ccccc1 (mixture of isomers) | 5.89 | > 98 µM | – |

| Structure (SMILES) | pEC50 (Hepatitis C virus [1]) | CC50 at 72 h [2] | other results |
| --- | --- | --- | --- |
| O=c1ccn([C@@H]2O[C@H](CO)[C@@H](O)[C@]23CCO3)c(=O)[nH]1 | < 4.01 | > 98 µM | pKi [11]: 5.62 |
| CC(C)CCOC(=O)[C@H](C)NP(=O)(OC[C@H]1O[C@@H](n2ccc(=O)[nH]c2=O)[C@@]2(CCO2)[C@@H]1O)Oc1ccccc1 (mixture of isomers) | 5.46 | > 98 µM | – |
| O=C(CNP(=O)(OC[C@H]1O[C@@H](n2ccc(=O)[nH]c2=O)[C@@]2(CCO2)[C@@H]1O)Oc1ccc(Cl)cc1)OCc1ccccc1 (mixture of isomers) | 6.49 | > 98 µM | – |
| CCCCOC(=O)[C@H](C)NP(=O)(OC[C@H]1O[C@@H](n2ccc(=O)[nH]c2=O)[C@@]2(CCO2)[C@@H]1O)Oc1ccccc1 (some centres undefined) | 5.41 | > 98 µM | Drug metabolism (Hepatocyte [3]): 351 ng/mL; Drug metabolism (Hepatocyte [4]): 152 ng/mL; Drug metabolism (Hepatocyte [5]): 2730 ng/mL; pEC50 (Hepatitis C virus [12]): 4.72; Tmax (Liver [6]): 6 h; Ratio EC50 (Hepatitis C virus [13]): 4.8; Cmax (Liver [7]): 894 ng/g; AUClast (Liver [8]): 9871 ng·h/mL; Drug metabolism (Hepatocyte [9]): 75 ng/mL; AUC (Liver [10]): 10480 ng·h/mL |
| O=C(OCc1ccccc1)[C@@H](NP(=O)(OC[C@H]1O[C@@H](n2ccc(=O)[nH]c2=O)[C@@]2(CCO2)[C@@H]1O)Oc1ccccc1)c1ccccc1 (mixture of isomers) | < 4.06 | > 92.8 µM | – |
| [N-]=[N+]=N[C@]1(CO)O[C@@H](n2ccc(=O)[nH]c2=O)[C@@H](O)[C@H]1O | < 4.00 | – | – |
| CC[C@H](NP(=O)(OC[C@H]1O[C@@H](n2ccc(=O)[nH]c2=O)[C@@]2(CCO2)[C@@H]1O)Oc1ccccc1)C(=O)OC(C)C (mixture of isomers) | < 4.02 | > 98 µM | – |
| C[C@H](N[P@](=O)(OC[C@H]1O[C@@H](n2ccc(=O)[nH]c2=O)[C@@]2(CCO2)[C@@H]1O)Oc1cccc2ccccc12)C(=O)OCc1ccccc1 | 5.43 | > 98 µM | – |
| CC(C)OC(=O)[C@H](C)NP(=O)(OC[C@H]1O[C@@H](n2ccc(N)nc2=O)[C@@]2(CCO2)[C@@H]1O)Oc1ccccc1 (mixture of isomers) | 6.13 | > 98 µM | – |
| CC[C@H](N[P@@](=O)(OC[C@H]1O[C@@H](n2ccc(=O)[nH]c2=O)[C@@]2(CCO2)[C@@H]1O)Oc1ccccc1)C(=O)OCc1ccccc1 | 5.31 | > 98 µM | – |
| COC(=O)C(C)(C)NP(=O)(OC[C@H]1O[C@@H](n2ccc(=O)[nH]c2=O)[C@@]2(CCO2)[C@@H]1O)Oc1ccccc1 (mixture of isomers) | 4.42 | > 98 µM | – |
| CC(C)OC(=O)[C@H](C)N[P@](=O)(OC[C@H]1O[C@@H](n2ccc(=O)[nH]c2=O)[C@](C)(F)[C@@H]1O)Oc1ccccc1 [SOFOSBUVIR] | – | – | EC90 (Hepatitis C virus [14]): 7.8 µM; Ratio (Hepatitis C virus [15]): 18.6 |
| C[C@H](N[P@](=O)(OC[C@H]1O[C@@H](n2ccc(=O)[nH]c2=O)[C@@]2(CCO2)[C@@H]1O)Oc1ccccc1)C(=O)OCc1ccccc1 | 5.68 | > 98 µM | – |
| CC[C@H](N[P@](=O)(OC[C@H]1O[C@@H](n2ccc(=O)[nH]c2=O)[C@@]2(CCO2)[C@@H]1O)Oc1ccccc1)C(=O)OCc1ccccc1 | 5.34 | > 98 µM | – |
| Cc1ccc(C(C)C)c(OP(=O)(N[C@@H](C)C(=O)OCc2ccccc2)OC[C@H]2O[C@@H](n3ccc(=O)[nH]c3=O)[C@@]3(CCO3)[C@@H]2O)c1 (mixture of isomers) | 5.12 | 29.6 µM | – |
